Assay [1] is described as follows: Resistance factor by IC50(K1)/IC50(HB3). Format: functional. In a few lines:
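P. falciparum K1 (uncloned, CQ-resistant) and HB3 (sensitive), both from Thailand, were cultured in human erythrocytes in RPMI 1640/HEPES/NaHCO3 with 10% human serum under 3% O2/4% CO2. Assays ran 48 h at 2% parasitemia and 0.5% hematocrit, in triplicate, from DMSO stocks diluted in medium. [3H]hypoxanthine was added at 24 h. IC50 came from probit of the log dose-response curve. The factor is K1 IC50 divided by HB3 IC50.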

The test system of assay [2] is Plasmodium falciparum. As to the kind of experiment: In vitro inhibitory activity against chloroquine-sensitive Plasmodium falciparum HB3. Format: functional, organism-based. In a few lines: (§1)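 Parasites kept in continuous culture in human erythrocytes in RPMI 1640 with 25 mM HEPES, 32 mM NaHCO3 and 10% human serum, gassed 3% O2/4% CO2/93% N2. 48-h assay at 2% parasitemia, 0.5% hematocrit, triplicate. Drugs from DMSO stocks diluted in medium. [3H]hypoxanthine added at 24 h, harvested at 48 h and counted. IC50 by probit interpolation of log dose–response.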

For assay [3], the system named is Plasmodium falciparum. Briefly: In vitro inhibitory activity against chloroquine-resistant Plasmodium falciparum K1. Format: functional, organism-based. In a few lines:
as §1

The test system of assay [4] is Plasmodium berghei (NS strain). As to the kind of experiment: In vivo inhibition of Plasmodium berghei infected male Swiss albino mice (Mus musculus) by oral dose.
The test system of assay [5] is Plasmodium berghei (NS strain). Briefly: In vivo inhibition of Plasmodium berghei infected male Swiss albino mice (Mus musculus) by intraperitoneal dose. The conditions noted are these: ip.

The text below walks through data of ChEMBL document CHEMBL1132310, “New 4-aminoquinoline Mannich base antimalarials. 1. Effect of an alkyl substituent in the 5'-position of the 4'-hydroxyanilino side chain” (J Med Chem, 1999).

What is called pIC50 is −log10 of the IC50, conventionally taken in molar units. For orientation: ED50 means the midpoint of the dose-response relation.

pIC50: −log10 of the molar value.

`CCN(CC)CCCC(C)Nc1ccnc2cc(Cl)ccc12` (centres undefined) had a Resistance factor in assay [1] of 9.57.

As to `CC(C)(C)NCc1cc(Nc2ccnc3cc(Cl)ccc23)cc(C2CCCCC2)c1O`, the Resistance factor in assay [1] came out at 2.13. Also, the pIC50 in the assay on Plasmodium falciparum [2] is 8.17; in the assay on Plasmodium falciparum [3] it was 7.84.

The compound `CC(C)(C)NCc1cc(Nc2ccnc3cc(Cl)ccc23)ccc1O` [N-TERT-BUTYL-AMODIAQUINE] yielded a Resistance factor in assay [1] of 2.33. The pIC50 in the assay on Plasmodium falciparum [2] is 8.83; with Plasmodium falciparum [3] it was 8.46.

Consider `CCCc1cc(Nc2ccnc3cc(Cl)ccc23)cc(CNC(C)(C)C)c1O`, for which, in assay [1], the Resistance factor stood at 1.86. Moreover, the ED50 was 0.56 mg/kg in assay [4] and 0.8 mg/kg in assay [5]. In addition, the values for the pIC50 with Plasmodium falciparum [2] and in the assay with Plasmodium falciparum [3] were 9.01 and 8.74, respectively.

In assay [1], `CCC(C)c1cc(Nc2ccnc3cc(Cl)ccc23)cc(CNC(C)(C)C)c1O` (centres undefined) came in with a Resistance factor of 2.92. Moreover, the figures for the negative-log IC50 (pIC50) in the assay with Plasmodium falciparum [2] and with Plasmodium falciparum [3] were 8.71 and 8.24, respectively.

As to `Cc1cc(Nc2ccnc3cc(Cl)ccc23)cc(CNC(C)(C)C)c1O`, the Resistance factor in assay [1] amounted to 3.76. In addition, the pIC50 with Plasmodium falciparum [2] was 8.52; in the assay with Plasmodium falciparum [3], 7.95.

On to `CCc1cc(Nc2ccnc3cc(Cl)ccc23)cc(CNC(C)(C)C)c1O`, for which the Resistance factor in assay [1] is 2.65. Further, the pIC50 was 8.53 in the assay with Plasmodium falciparum [2] and 8.10 with Plasmodium falciparum [3].

Consider `CC(C)(C)NCc1cc(Nc2ccnc3cc(Cl)ccc23)cc(C(C)(C)C)c1O`, for which the Resistance factor in assay [1] turned out to be 2.54. For the same compound, the pIC50 in the assay on Plasmodium falciparum [2] is 8.08; in the assay with Plasmodium falciparum [3] it was 7.67.

As to `CCN(CC)Cc1cc(Nc2ccnc3cc(Cl)ccc23)ccc1O.Cl`, the Resistance factor in assay [1] stood at 5.35. For the same compound, the 50% effective dose (ED50) came to 1.92 mg/kg in assay [4] and 3.3 mg/kg in assay [5]. Besides, the pIC50 was 8.61 in the assay on Plasmodium falciparum [2] and 7.88 in the assay with Plasmodium falciparum [3].

In turn, `CC(C)c1cc(Nc2ccnc3cc(Cl)ccc23)cc(CNC(C)(C)C)c1O` had a Resistance factor in assay [1] of 1.5. Moreover, the ED50 in assay [4] was 0.38 mg/kg; in assay [5] it was 0.78 mg/kg. For the same compound, the pIC50 in the assay on Plasmodium falciparum [2] was 8.91; in the assay on Plasmodium falciparum [3], 8.73.
